Measured values: ChEMBL document CHEMBL1139669, “8-Fluoroimidazo[1,2-a]pyridine: synthesis, physicochemical properties and evaluation as a bioisosteric replacement for imidazo[1,2-a]pyrimidine in an allosteric modulator ligand of the GABA A receptor” (Bioorg Med Chem Lett, 2006)

biological target: GABA-A receptor; alpha-3/beta-3/gamma-2 (Homo sapiens) (UniProt P18507+P28472+P34903); test: Efficacy against GABA-Aalpha3 receptor plus beta-3-gamma-2 expressed in mouse L(tk-) cells relative to chlorodiazepoxide by chlorine flux assay; format: functional, cell-based; details: not given
Summary of the method: (§1)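 Human GABA-A αxβ3γ2 receptors (α1 or α3) stably expressed in mouse LTK fibroblasts. ³⁶Cl⁻ flux assay with drug at 1000× Ki and GABA at EC20. Efficacy expressed relative to the maximal response of the full agonist chlordiazepoxide. Means of at least 7 determinations.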

Efficacy | Compound
61% | CC(C)(O)c1ccn2c(-c3ccc(F)c(-c4ccccc4C#N)c3)cnc2c1
104% | CC(C)(O)c1ccn2c(-c3ccc(F)c(-c4ccccc4C#N)c3)cnc2c1F
79% | CC(C)(O)c1ccn2c(-c3ccc(F)c(-c4ccccc4C#N)c3)cnc2n1

biological target: T1, GABA-A receptor; alpha-1/beta-3/gamma-2 (Homo sapiens) (UniProt P14867+P18507+P28472); test: Efficacy against GABA-Aalpha1 receptor plus beta3gamma2 expressed in mouse L(tk-) cells relative to chlorodiazepoxide by chlorine flux assay; format: functional, cell-based; details: not given; summary of the method: as §1

Efficacy | Compound
35% | CC(C)(O)c1ccn2c(-c3ccc(F)c(-c4ccccc4C#N)c3)cnc2c1

system: not listed separately; test: Dissociation constant, pKa of the compound; format: physicochemical; details: not given
Summary of the method: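 pKa determined from changes in the UV chromophore during a pH titration.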

pKa | Compound
4.9 | c1cnc2nccn2c1
5.4 | CC(C)(O)c1ccn2ccnc2n1
5.4 | CC(C)(O)c1ccn2ccnc2c1F
4.9 | Fc1cccn2ccnc12
6.9 | c1ccn2ccnc2c1
7.2 | CC(C)(O)c1ccn2ccnc2c1

system: not listed separately; test: Distribution coefficient, log D at pH 7.4; format: physicochemical; details: octanol/water
Summary of the method: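 Shake-flask partitioning between octanol and pH 7.4 aqueous buffer, shaken 20 min. logD7.4 is taken as the ratio of concentrations in octanol and in buffer.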

logD | Compound
-0.2 | c1cnc2nccn2c1
0.1 | CC(C)(O)c1ccn2ccnc2n1
1.1 | CC(C)(O)c1ccn2ccnc2c1F
0.9 | Fc1cccn2ccnc12
0.8 | c1ccn2ccnc2c1
0.6 | CC(C)(O)c1ccn2ccnc2c1

biological target: T2, GABA-A receptor; alpha-1/beta-3/gamma-2 (Homo sapiens, UniProt P14867+P18507+P28472); test: Displacement of [3H]Ro 15-1788 from human GABA-Aalpha1 receptor plus beta-3-gamma-2 expressed in mouse L(tk-) cells; format: cell-based; details: not given
T2 sequence (P14867 whole entry): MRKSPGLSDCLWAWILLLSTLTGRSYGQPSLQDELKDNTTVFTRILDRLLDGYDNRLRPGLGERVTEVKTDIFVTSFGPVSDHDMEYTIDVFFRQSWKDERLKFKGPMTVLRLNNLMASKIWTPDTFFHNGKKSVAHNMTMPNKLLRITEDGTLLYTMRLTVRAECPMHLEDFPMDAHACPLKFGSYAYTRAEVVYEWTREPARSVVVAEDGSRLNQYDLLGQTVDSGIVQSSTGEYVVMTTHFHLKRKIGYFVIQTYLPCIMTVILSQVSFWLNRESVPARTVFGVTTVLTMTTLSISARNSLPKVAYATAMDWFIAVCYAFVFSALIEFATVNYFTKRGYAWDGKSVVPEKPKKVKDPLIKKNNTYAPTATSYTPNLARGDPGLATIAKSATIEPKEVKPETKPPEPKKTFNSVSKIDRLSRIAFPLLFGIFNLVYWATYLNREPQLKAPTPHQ
T2 sequence (P18507 whole entry): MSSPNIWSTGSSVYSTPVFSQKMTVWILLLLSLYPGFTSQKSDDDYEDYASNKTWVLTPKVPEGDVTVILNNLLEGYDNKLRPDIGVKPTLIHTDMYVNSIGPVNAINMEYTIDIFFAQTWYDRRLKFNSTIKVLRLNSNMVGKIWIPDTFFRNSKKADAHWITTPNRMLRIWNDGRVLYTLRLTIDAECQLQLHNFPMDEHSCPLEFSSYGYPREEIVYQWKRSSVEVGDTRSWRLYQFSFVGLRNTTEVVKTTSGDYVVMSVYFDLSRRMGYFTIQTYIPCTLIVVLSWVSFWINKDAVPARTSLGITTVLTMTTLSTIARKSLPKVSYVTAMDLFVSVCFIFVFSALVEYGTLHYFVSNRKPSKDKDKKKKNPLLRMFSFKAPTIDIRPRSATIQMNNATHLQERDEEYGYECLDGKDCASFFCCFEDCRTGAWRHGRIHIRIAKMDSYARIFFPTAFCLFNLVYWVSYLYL
T2 sequence (P28472 whole entry): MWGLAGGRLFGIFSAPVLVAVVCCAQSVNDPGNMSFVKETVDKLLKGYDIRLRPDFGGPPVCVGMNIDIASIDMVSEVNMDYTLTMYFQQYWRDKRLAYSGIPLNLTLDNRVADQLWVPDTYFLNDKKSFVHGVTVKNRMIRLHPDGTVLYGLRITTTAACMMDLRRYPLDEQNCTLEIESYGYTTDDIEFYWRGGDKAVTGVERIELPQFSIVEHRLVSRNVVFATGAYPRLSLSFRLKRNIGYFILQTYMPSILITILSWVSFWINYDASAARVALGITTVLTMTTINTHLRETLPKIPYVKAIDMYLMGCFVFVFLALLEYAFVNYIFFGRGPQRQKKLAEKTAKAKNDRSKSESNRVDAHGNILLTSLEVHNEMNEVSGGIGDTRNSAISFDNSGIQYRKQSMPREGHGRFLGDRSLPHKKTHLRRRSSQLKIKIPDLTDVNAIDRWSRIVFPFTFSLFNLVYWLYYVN
Summary of the method: (§2)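 Competition binding against [³H]Ro15-1788 used at twice its Kd, with human GABA-A αxβ3γ2 receptors (α1 or α3) stably expressed in mouse LTK fibroblasts. Ki was calculated by Cheng-Prusoff from the inhibition curves. Values are means of three determinations.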

Ki | Compound
4.35 nM | CC(C)(O)c1ccn2c(-c3ccc(F)c(-c4ccccc4C#N)c3)cnc2c1
0.2 nM | CC(C)(O)c1ccn2c(-c3ccc(F)c(-c4ccccc4C#N)c3)cnc2c1F
0.71 nM | CC(C)(O)c1ccn2c(-c3ccc(F)c(-c4ccccc4C#N)c3)cnc2n1

biological target: T1, GABA-A receptor; alpha-1/beta-3/gamma-2 (Homo sapiens); test: Efficacy against GABA-Aalpha1 receptor plus beta-3-gamma-2 expressed in mouse L(tk-) cells relative to chlorodiazepoxide by electrophysiology method; format: functional, cell-based; details: not given
Summary of the method: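 Human GABA-A α1β3γ2 receptors stably expressed in mouse LTK fibroblasts. Electrophysiology measured maximum modulation of the GABA EC20 response, expressed relative to the maximal response of the full agonist chlordiazepoxide. Means of at least 5 determinations.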

Efficacy | Compound
34% | CC(C)(O)c1ccn2c(-c3ccc(F)c(-c4ccccc4C#N)c3)cnc2c1F
60% | CC(C)(O)c1ccn2c(-c3ccc(F)c(-c4ccccc4C#N)c3)cnc2n1

biological target: T3, GABA-A receptor; alpha-3/beta-3/gamma-2 (Homo sapiens, UniProt P18507+P28472+P34903); test: Displacement of [3H]Ro 15-1788 from human GABA-Aalpha3 receptor plus beta-3-gamma-2 expressed in mouse L(tk-) cells; format: cell-based; details: not given; summary of the method: as §2
T3 sequence (P18507 whole entry): T2 sequence (P18507 whole entry)
T3 sequence (P28472 whole entry): T2 sequence (P28472 whole entry)
T3 sequence (P34903 whole entry): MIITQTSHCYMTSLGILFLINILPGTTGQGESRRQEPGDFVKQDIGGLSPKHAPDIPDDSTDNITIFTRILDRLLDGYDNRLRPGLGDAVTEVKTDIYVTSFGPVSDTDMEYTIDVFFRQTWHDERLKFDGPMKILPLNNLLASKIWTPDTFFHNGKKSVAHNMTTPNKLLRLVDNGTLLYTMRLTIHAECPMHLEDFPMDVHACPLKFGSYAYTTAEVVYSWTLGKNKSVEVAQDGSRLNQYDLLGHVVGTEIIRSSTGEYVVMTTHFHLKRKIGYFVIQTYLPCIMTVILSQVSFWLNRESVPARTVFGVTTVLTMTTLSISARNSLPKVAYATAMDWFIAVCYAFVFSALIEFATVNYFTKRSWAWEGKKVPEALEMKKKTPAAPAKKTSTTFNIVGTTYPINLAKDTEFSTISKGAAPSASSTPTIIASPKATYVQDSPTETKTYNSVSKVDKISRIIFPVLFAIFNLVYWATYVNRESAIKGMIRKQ

Ki | Compound
5.16 nM | CC(C)(O)c1ccn2c(-c3ccc(F)c(-c4ccccc4C#N)c3)cnc2c1
0.32 nM | CC(C)(O)c1ccn2c(-c3ccc(F)c(-c4ccccc4C#N)c3)cnc2c1F
0.47 nM | CC(C)(O)c1ccn2c(-c3ccc(F)c(-c4ccccc4C#N)c3)cnc2n1
